From ChEMBL document CHEMBL3763015 (Bioorg Med Chem, 2016)
Calls of active or inactive are those of the source. The calls are words filed in the database; no cut-off is given here.

Assays:
[1] = molecular target: Cathepsin B (Bos taurus) (UniProt P07688); assay: Inhibition of bovine spleen cathepsin B using Z-Arg-Arg-MCA as substrate at 1 mM incubated for 10 mins
Method in brief: (§1)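 10 mU enzyme preincubated 10 min at 40 °C in 50 mM MES pH 6.0 with 2 mM DTT and 0.1% Brij-35. Z-Arg-Arg-MCA and inhibitor in DMSO were then added and incubated 10 min at 40 °C. Reaction stopped with sodium monochloroacetate/acetate buffer, pH 4.3. Screening was at 1.0 mM inhibitor; IC50 runs used 1 nM to 1 mM.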

[2] = molecular target: Cathepsin B (Bos taurus, UniProt P07688); assay: Inhibition of bovine spleen cathepsin B using Z-Arg-Arg-MCA as substrate incubated for 10 mins; method in brief: as §1
[3] = test system: HeLa; assay: Cytotoxicity against human HeLa cells assessed as cell death at 200 uM by […]; type: cell-based
Method in brief: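 HeLa cells were grown in DMEM with 5% FBS and 1% penicillin–streptomycin. 100 μl of 5000 cells/ml was seeded and held 24 h at 37 °C, 5% CO2. Compound at 200 μM, with rotenone control, was added for 24 h. WST-8/1-methoxy PMS was added for 2 h, and absorbance read at 450 nm against 630 nm. Result reported as cell death ratio.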

[4] = molecular target: Cathepsin B (Bos taurus) (UniProt P07688); assay: Competitive inhibition of bovine spleen cathepsin B using Z-Arg-Arg-MCA as substrate incubated for 10 mins by Lineweaver-Burk plot

SMILES | inhibition [1] | IC50 [2] | Activity [3] | inhibition [4]
COc1cc(/C=C/C(=O)N[C@H](COC(=O)c2ccccc2)C(=O)NC2CCCCC2)cc(OC)c1OC | 70% | 500 µM | – | –
O=C(/C=C/c1ccccc1)N[C@@H](COC(=O)CCc1ccccc1)C(=O)NC1CCCCC1 | 82% | – | – | –
COc1cc(/C=C/C(=O)N[C@@H](COC(=O)c2ccccc2)C(=O)NC2CCCCC2)cc(OC)c1OC | 21% | – | < 20% | –
COc1cc(/C=C/C(=O)N[C@@H](COC(=O)c2ccccc2)C(=O)NC2CCCCC2)cc(OC)c1 | inactive | – | < 20% | –
COc1ccccc1/C=C/C(=O)N[C@@H](COC(=O)c1ccccc1)C(=O)NC1CCCCC1 | 67% | 170 µM | – | Active
O=C(/C=C/c1ccccc1)N[C@@H](COC(=O)c1ccccc1)C(=O)NC1CCCCC1 | 34% | – | < 20% | –
COc1cccc(/C=C/C(=O)N[C@@H](COC(=O)c2ccccc2)C(=O)NC2CCCCC2)c1 | 36% | – | < 20% | –
O=C(/C=C/c1ccc(OC(=O)c2ccccc2)cc1)N[C@@H](COC(=O)c1ccccc1)C(=O)NC1CCCCC1 | 35% | – | < 20% | –
O=C(/C=C/c1ccccc1)N[C@H](COC(=O)c1ccccc1)C(=O)NC1CCCCC1 | inactive | – | – | –
COc1cccc(/C=C/C(=O)N[C@H](COC(=O)c2ccccc2)C(=O)NC2CCCCC2)c1 | 44% | – | – | –
O=C(/C=C/c1ccc(OC(=O)c2ccccc2)cc1)N[C@H](COC(=O)c1ccccc1)C(=O)NC1CCCCC1 | 19% | – | – | –
COc1ccc(/C=C/C(=O)N[C@@H](COC(=O)c2ccccc2)C(=O)NC2CCCCC2)cc1OC | 88% | – | – | –
COc1cc(/C=C/C(=O)N[C@H](COC(=O)c2ccccc2)C(=O)NC2CCCCC2)cc(OC)c1 | 22% | – | – | –
